Measurements as given in ChEMBL document CHEMBL1154900, “Modified phenazines from an Indonesian Streptomyces sp” (2010).
Active and inactive are the calls of the source. No cut-off for these calls is given here.

Columns and labels:
Rhizomucor miehei [1] = test: Antifungal activity against Mucor miehei at 56 ug/disk by agar diffusion method; type: functional, organism-based
Outline: (§1)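 Disk agar diffusion screen. Each sample was loaded per disk at the stated amount, either 14 µg/disk or 24 and 56 µg/disk. All six organisms were tested in one panel: S. aureus, B. subtilis, E. coli, P. aeruginosa, the fungus M. miehei and the yeast C. albicans.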

Escherichia coli [2] = test: Antibacterial activity against Escherichia coli at 24 ug/disk by agar diffusion method; type: functional, organism-based; outline: as §1
Candida albicans [3] = test: Antifungal activity against Candida albicans at 56 ug/disk by agar diffusion method; type: functional, organism-based; outline: as §1
Staphylococcus aureus [4] = test: Antibacterial activity against Staphylococcus aureus at 56 ug/disk by agar diffusion method; type: functional, organism-based; outline: as §1
Rhizomucor miehei [5] = test: Antifungal activity against Mucor miehei at 24 ug/disk by agar diffusion method; type: functional, organism-based; outline: as §1
Bacillus subtilis [6] = test: Antibacterial activity against Bacillus subtilis at 56 ug/disk by agar diffusion method; type: functional, organism-based; outline: as §1
Candida albicans [7] = test: Antifungal activity against Candida albicans at 24 ug/disk by agar diffusion method; type: functional, organism-based; outline: as §1
Staphylococcus aureus [8] = test: Antibacterial activity against Staphylococcus aureus at 24 ug/disk by agar diffusion method; type: functional; outline: as §1
Bacillus subtilis [9] = test: Antibacterial activity against Bacillus subtilis at 24 ug/disk by agar diffusion method; type: functional, organism-based; outline: as §1
Pseudomonas aeruginosa [10] = test: Antibacterial activity against Pseudomonas aeruginosa at 24 ug/disk by agar diffusion method; type: functional, organism-based; outline: as §1
Escherichia coli [11] = test: Antibacterial activity against Escherichia coli at 56 ug/disk by agar diffusion method; type: functional, organism-based; outline: as §1
Pseudomonas aeruginosa [12] = test: Antibacterial activity against Pseudomonas aeruginosa at 56 ug/disk by agar diffusion method; type: functional, organism-based; outline: as §1

## CCC(=O)C(C)C(=O)C(C)(Cc1ccc(OC)c2nc3c(C(=O)O)cccc3nc12)C(=O)OC (centres undefined)
Rhizomucor miehei [1]
  Activity: inactive
Escherichia coli [2]
  inhibition zone (IZ): inactive
Candida albicans [3]
  Activity: inactive
Staphylococcus aureus [4]
  Activity: inactive
Rhizomucor miehei [5]
  Activity: inactive
Bacillus subtilis [6]
  Activity: inactive
Candida albicans [7]
  Activity: inactive
Staphylococcus aureus [8]; read-out: IZ
  zone of inhibition at 24 µg/disc: 14 mm
Bacillus subtilis [9]
  Activity: inactive
Pseudomonas aeruginosa [10]
  Activity: inactive
Escherichia coli [11]
  Activity: inactive
Pseudomonas aeruginosa [12]
  Activity: inactive

## CCC(=O)C(C)C(=O)C1(C)Cc2ccc(OC)c3c2N(C1=O)c1cccc(C(=O)O)c1N3 (centres undefined)
Rhizomucor miehei [1]
  Activity: inactive
Escherichia coli [2]
  Activity: inactive
Candida albicans [3]
  Activity: inactive
Staphylococcus aureus [4]
  Activity: inactive
Rhizomucor miehei [5]
  Activity: inactive
Bacillus subtilis [6]
  Activity: inactive
Candida albicans [7]
  Activity: inactive
Staphylococcus aureus [8]
  Activity: inactive
Bacillus subtilis [9]
  Activity: inactive
Pseudomonas aeruginosa [10]
  Activity: inactive
Escherichia coli [11]
  Activity: inactive
Pseudomonas aeruginosa [12]
  Activity: inactive
